Experimental data taken from ChEMBL document CHEMBL3244375, “Hypolipidemic arylthioalkanoic acids” (J Med Chem, 1977).

Legend:
Rattus norvegicus [1] = assay: Toxicity in Sprague-Dawley rat assessed as mortality at 0.125 % compound administered in diet for 14 days relative to control; assay type: organism-based; conditions: in vivo, po, 336 h
Outline: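 Compound mixed into rat feed and given ad libitum for 14 days; control groups received feed alone. At the end of the period, animals were weighed and killed by decapitation, blood was collected, and the liver was removed and weighed.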

Rattus norvegicus [2] = assay: Hypolipidemic activity in Sprague-Dawley rat assessed as reduction in serum cholesterol level at 0.125 % compound administered in diet for 14 days relative to control; assay type: functional; design: scale not given: the % may be the effect or the level left
Outline: (§1)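 Test compound mixed into feed, given ad libitum to rats for 14 days; controls received feed alone. Rats then weighed and killed by decapitation; blood collected and serum cholesterol and triglycerides measured by previously described methods. Data reported as mg% serum with SD per group, % change versus control; significance by Student's t test. Dose-response groups of eight rats.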

Rattus norvegicus [3] = assay: Hypolipidemic activity in Sprague-Dawley rat assessed as reduction in serum triglyceride level at 0.125 % compound administered in diet for 14 days relative to control; assay type: functional; design: scale not given: the % may be the effect or the level left; outline: as §1
Rattus norvegicus [4] = assay: Toxicity in Sprague-Dawley rat assessed as increase in liver weight at 0.125 % compound administered in diet for 14 days relative to control; assay type: organism-based; conditions: in vivo, po, 336 h
Outline: (§2)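 Rats fed compound-containing diet ad libitum for 14 days alongside feed-only controls, eight rats per group in the dose-response study. At sacrifice by decapitation, liver removed and weighed. Change from controls scored semi-quantitatively, each + or − sign representing about a 10% change.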

[5] = Retardation factor of the compound by thin layer chromatography; assay type: physicochemical
Rattus norvegicus [6] = assay: Hypolipidemic activity in Sprague-Dawley rat assessed as reduction in serum cholesterol level at 0.25 % compound administered in diet for 14 days relative to control; assay type: functional; design: scale not given: the % may be the effect or the level left; outline: as §1
Rattus norvegicus [7] = assay: Hypolipidemic activity in Sprague-Dawley rat assessed as reduction in serum triglyceride level at 0.25 % compound administered in diet for 14 days relative to control; assay type: functional; design: scale not given: the % may be the effect or the level left; outline: as §1
Rattus norvegicus [8] = assay: Toxicity in Sprague-Dawley rat assessed as increase in liver weight at 0.25 % compound administered in diet for 14 days relative to control; assay type: organism-based; conditions: in vivo, po, 336 h; outline: as §2
Rattus norvegicus [9] = assay: Hypolipidemic activity in Sprague-Dawley rat assessed as reduction in serum triglyceride level at 0.06 % compound administered in diet for 14 days relative to control; assay type: functional; design: scale not given: the % may be the effect or the level left; outline: as §1
[10] = Toxicity in mouse; assay type: organism-based; conditions: in vivo
[11] = Toxicity in rat; assay type: organism-based; conditions: in vivo
Rattus norvegicus [12] = assay: Hypolipidemic activity in Sprague-Dawley rat assessed as reduction in serum cholesterol level at 0.03 % compound administered in diet for 14 days relative to control; assay type: functional; design: scale not given: the % may be the effect or the level left; outline: as §1
Rattus norvegicus [13] = assay: Hypolipidemic activity in Sprague-Dawley rat assessed as reduction in serum triglyceride level at 0.03 % compound administered in diet for 14 days relative to control; assay type: functional; design: scale not given: the % may be the effect or the level left; outline: as §1
Rattus norvegicus [14] = assay: Hypolipidemic activity in Sprague-Dawley rat assessed as reduction in serum cholesterol level at 0.06 % compound administered in diet for 14 days relative to control; assay type: functional; design: scale not given: the % may be the effect or the level left; outline: as §1

Row | SMILES | Activity (Rattus norvegicus [2]) | Activity (Rattus norvegicus [3]) | Activity (Rattus norvegicus [4]) | Activity (Rattus norvegicus [6]) | Activity (Rattus norvegicus [7]) | further results
1 | CC(Oc1cc(C(C)(C)C)c(O)c(C(C)(C)C)c1)C(=O)O (configuration not stated) |  |  |  |  |  | Activity (Rattus norvegicus [1]): Toxic
2 | CCCCC(Sc1ccc(OC)cc1)C(=O)O (configuration not stated) | -12% | -45% | 0% |  |  | deltaRm [5]: 0.08
3 | CCCC(Sc1cc(C(C)(C)C)c(O)c(C(C)(C)C)c1)C(=O)O (configuration not stated) | -3% | -72% | 30% |  |  | 
4 | CCCCCCC(C)(Sc1cc(C(C)(C)C)cc(C(C)(C)C)c1)C(=O)O (configuration not stated) | -38% | -68% | 30% |  |  | 
5 | CC(C)(Sc1cc(C(C)(C)C)c(O)c(C(C)(C)C)c1)C(=O)O |  |  |  | -21% | -66% | Activity (Rattus norvegicus [8]): 40%
6 | CCCCC(Sc1ccc(Cl)cc1)C(=O)O (configuration not stated) | -16% | -41% | 0% |  |  | deltaRm [5]: 0.25
7 | CCC(C)(Sc1cc(C(C)(C)C)c(O)c(C(C)(C)C)c1)C(=O)O (configuration not stated) |  |  |  | -32% | -80% | Activity (Rattus norvegicus [8]): 40%
8 | CCCC(Sc1cc(C(C)(C)C)c(O)c(C(C)(C)C)c1)C(=O)OCC (configuration not stated) |  |  |  | 0% | -54% | Activity (Rattus norvegicus [8]): 0%
9 | CCCCCC(Sc1cc(C(C)(C)C)c(O)c(C(C)(C)C)c1)C(=O)O (configuration not stated) |  |  |  | -24% | -53% | Activity (Rattus norvegicus [8]): 10%
10 | CCCCC(Sc1ccccc1)C(=O)O (configuration not stated) | -16% | -37% | 0% |  |  | deltaRm [5]: 0
11 | CCCCC(Sc1cc(C(C)(C)C)cc(C(C)(C)C)c1)C(=O)O (configuration not stated) | -23% | -58% | 20% | -20% | -41% | deltaRm [5]: 1.18
12 | CCOC(=O)C(C)(C)Sc1cc(C(C)(C)C)c(O)c(C(C)(C)C)c1 |  |  |  | -23% | -60% | Activity (Rattus norvegicus [8]): 20%
13 | CCOC(=O)C(C)(C)Oc1ccc(Cl)cc1 [CLOFIBRATE] |  |  |  | -28% | -50% | Activity (Rattus norvegicus [8]): 20%
14 | CC(C)(Sc1cc(C(C)(C)C)c(O)c(C(C)(C)C)c1)Sc1cc(C(C)(C)C)c(O)c(C(C)(C)C)c1 [PROBUCOL] |  |  |  | 38% | -33% | Activity (Rattus norvegicus [8]): 0%
15 | CCCCC(C(=O)O)S(=O)(=O)c1cc(C(C)(C)C)c(O)c(C(C)(C)C)c1 (configuration not stated) | -14% | -36% | 20% | -17% | -44% | 
16 | CCCC(C)(Sc1cc(C(C)(C)C)c(O)c(C(C)(C)C)c1)C(=O)O (configuration not stated) | 12% | -55% | 30% |  |  | 
17 | CCC(Oc1cc(C(C)(C)C)c(O)c(C(C)(C)C)c1)C(=O)O (configuration not stated) | 6% | 38% |  |  |  | 
18 | CC(C)(Sc1cc(C(C)(C)C)cc(C(C)(C)C)c1)C(=O)O | -31% | -63% | 30% |  |  | 
19 | CCCCC(C)(Sc1cc(C(C)(C)C)c(O)c(C(C)(C)C)c1)C(=O)O (configuration not stated) | 8% | -66% | 20% |  |  | 

Row | SMILES | Activity (Rattus norvegicus [2]) | Activity (Rattus norvegicus [3]) | Activity (Rattus norvegicus [4]) | Activity (Rattus norvegicus [6]) | Activity (Rattus norvegicus [7]) | further results
20 | CCCCC(Sc1ccc(Br)c(C)c1)C(=O)O (configuration not stated) | -17% | -49% | 20% |  |  | deltaRm [5]: 0.51
21 | CC(Sc1cc(C(C)(C)C)c(O)c(C(C)(C)C)c1)C(=O)O (configuration not stated) |  |  |  | -32% | -78% | Activity (Rattus norvegicus [8]): 30%
22 | CCC(Sc1cc(C(C)(C)C)c(O)c(C(C)(C)C)c1)C(=O)O (configuration not stated) |  |  |  | -37% | -74% | Activity (Rattus norvegicus [8]): 40%
23 | CCCCCCC(C)(Sc1cc(C(C)(C)C)c(O)c(C(C)(C)C)c1)C(=O)O (configuration not stated) | 17% | -73% | 10% |  |  | 
24 | CCCCC(C(=O)OCC)c1cc(C(C)(C)C)c(O)c(C(C)(C)C)c1 (configuration not stated) | -2% | -10% |  |  |  | 
25 | CCCCCC(C)(Sc1cc(C(C)(C)C)cc(C(C)(C)C)c1)C(=O)O (configuration not stated) | -27% | -73% | 20% |  |  | 
26 | CCOC(=O)C(CC)Sc1cc(C(C)(C)C)c(O)c(C(C)(C)C)c1 (configuration not stated) | 13% | -43% |  | -5% | -55% | Activity (Rattus norvegicus [8]): 10%
27 | CC(C)(C)c1cc(SCC(=O)O)cc(C(C)(C)C)c1O |  |  |  | -16% |  | 
28 | CC(C)(C)c1cc(OCC(=O)O)cc(C(C)(C)C)c1O | 13% | -50% |  |  |  | 
29 | CCCCC(Oc1cc(C(C)(C)C)c(O)c(C(C)(C)C)c1)C(=O)O (configuration not stated) | -7% | -38% | 20% |  |  | 
30 | CCCCC(Sc1ccc(C)cc1)C(=O)O (configuration not stated) | -11% | -23% | 0% |  |  | deltaRm [5]: 0.23
31 | CCCCCC(C)(Sc1cc(C(C)(C)C)c(O)c(C(C)(C)C)c1)C(=O)O (configuration not stated) | -10% | -60% | 10% |  |  | 
32 | CCCC(C)(Sc1cc(C(C)(C)C)cc(C(C)(C)C)c1)C(=O)O (configuration not stated) | -29% | -80% | 40% |  |  | 
33 | CCCCC(Oc1cc(C(C)(C)C)c(O)c(C(C)(C)C)c1)C(=O)OCC (configuration not stated) | -13% | -28% | 10% |  |  | 
34 | CCCCC(Sc1cc(C(C)(C)C)c(O)c(C(C)(C)C)c1)C(=O)O (racemic) | -32% | -66% | 10% | -30% | -69% | Activity (Rattus norvegicus [9]): -61%; LD50 [10]: 5000 mg/kg; LD50 [11]: 7200 mg/kg; Activity (Rattus norvegicus [12]): -21%; Activity (Rattus norvegicus [13]): -35%; Activity (Rattus norvegicus [8]): 20%; deltaRm [5]: 0.96; Activity (Rattus norvegicus [14]): -28%
35 | CCCCC(C(=O)O)c1cc(C(C)(C)C)c(O)c(C(C)(C)C)c1 (configuration not stated) | -20% | -24% |  |  |  | 
36 | CCCCC(Sc1cc(C2CCCCC2)c(O)c(C2CCCCC2)c1)C(=O)O (configuration not stated) | -3% | 5% | Non-toxic |  |  | deltaRm [5]: 1.1
37 | CCCCC(Sc1cc(C2CCCC2)c(O)c(C2CCCC2)c1)C(=O)O (configuration not stated) | -11% | -16% | Non-toxic |  |  | deltaRm [5]: 0.94
